Data on 25 compounds can be found in ChEMBL document CHEMBL3992564, “Design and synthesis of novel, potent and selective hypoxanthine analogs as adenosine A1 receptor antagonists and their biological evaluation” (Bioorg Med Chem, 2017).

A word on the Ki: it is the equilibrium dissociation constant of an inhibitor or competing ligand from its target. In general, inhibition refers to the relative decrease from the control value, in per cent. Low values mean a response near the control, high ones a response far below the control.

Test [1] deals with T1, Adenosine receptor A1 (Homo sapiens, UniProt P30542).
T1 sequence (P30542 whole entry): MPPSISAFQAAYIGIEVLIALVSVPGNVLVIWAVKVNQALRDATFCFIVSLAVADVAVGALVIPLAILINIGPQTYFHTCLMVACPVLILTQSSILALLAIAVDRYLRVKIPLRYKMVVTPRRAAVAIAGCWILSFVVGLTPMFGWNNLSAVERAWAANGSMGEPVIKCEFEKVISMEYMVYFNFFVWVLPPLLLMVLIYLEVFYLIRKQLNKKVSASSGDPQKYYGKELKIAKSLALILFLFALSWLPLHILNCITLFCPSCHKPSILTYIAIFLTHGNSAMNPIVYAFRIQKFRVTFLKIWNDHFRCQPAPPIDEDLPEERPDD
The test is described as follows: Displacement of [3H]DPCPX from human adenosine A1 receptor expressed in HEK293 cell membranes after 90 mins.

Test [2] concerns the target T2, Adenosine receptor A2b (Homo sapiens) (UniProt P29275).
T2 sequence (whole entry): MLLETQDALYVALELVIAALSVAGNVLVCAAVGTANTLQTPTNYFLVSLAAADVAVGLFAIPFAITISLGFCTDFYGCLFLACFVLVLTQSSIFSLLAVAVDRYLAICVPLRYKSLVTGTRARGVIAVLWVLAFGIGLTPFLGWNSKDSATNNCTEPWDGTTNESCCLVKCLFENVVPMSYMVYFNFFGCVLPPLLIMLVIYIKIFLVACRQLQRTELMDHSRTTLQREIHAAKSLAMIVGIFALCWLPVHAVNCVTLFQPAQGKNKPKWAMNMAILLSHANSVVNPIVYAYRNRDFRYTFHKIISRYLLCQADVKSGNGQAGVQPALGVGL
The test is described as follows: Displacement of [3H]MRS-1754 from human adenosine A2B receptor expressed in HEK293 cell membranes at 1 uM after 90 mins relative to control. The gist of the method: (§1)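 Membranes from HEK-293 cells stably transfected with human receptor, pre-treated with adenosine deaminase. Radioligands: 1 nM [3H]DPCPX (A1), 1 nM [3H]ZM241385 (A2A), 1.6 nM [3H]MRS-1754 (A2B), 2 nM [3H]HEMADO (A3). Buffers: Tris pH 7.4 (A1, A2A, A3) or pH 6.5 (A2B), with ADA. Incubated 90 min at room temperature, then filtered. Nonspecific binding defined with 100 µM NECA. Ki from 8 concentrations run in triplicate.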
(In general: Displacement assays read how much labelled ligand stays bound in the presence of the test substance.)

The target in the next test is Adenosine receptor A2a (Homo sapiens, UniProt P29274). The test is described as follows: Displacement of [3H]ZM241385 from human adenosine A2A receptor expressed in HEK293 cell membranes at 1 uM after 90 mins relative to control. The gist of the method:
as §1

Test [3] deals with T1, Adenosine receptor A1. The experiment in a line: Antagonist activity at human adenosine A1 receptor expressed in HEK293 cells assessed as reduction in CPA-mediated inhibition of forskolin-stimulated cAMP level preincubated for 15 mins followed by CPA treatment for 15 mins and subsequent addition of forskolin measured after 30 mins by HTRF assay. The class given is functional, cell-based. For orientation: Changes in cAMP serve as a functional read-out for many G protein-coupled receptors.

In test [4] the target is T3, Adenosine receptor A3 (Homo sapiens) (UniProt P0DMS8).
T3 sequence (whole entry): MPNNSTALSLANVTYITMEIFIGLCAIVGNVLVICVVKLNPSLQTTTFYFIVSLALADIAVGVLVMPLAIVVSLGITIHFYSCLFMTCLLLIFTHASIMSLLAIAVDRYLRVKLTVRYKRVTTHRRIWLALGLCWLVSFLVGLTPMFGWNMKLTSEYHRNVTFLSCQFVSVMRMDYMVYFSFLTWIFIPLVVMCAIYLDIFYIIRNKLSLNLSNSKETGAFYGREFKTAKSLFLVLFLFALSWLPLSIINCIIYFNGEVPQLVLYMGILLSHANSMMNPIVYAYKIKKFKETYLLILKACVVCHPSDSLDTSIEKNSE
The test is described as follows: Displacement of [3H]HEMADO from human adenosine A3 receptor expressed in HEK293 cell membranes at 1 uM after 90 mins relative to control. The method in brief: as §1

Adenosine receptor A2a, sequence (P29274 whole entry): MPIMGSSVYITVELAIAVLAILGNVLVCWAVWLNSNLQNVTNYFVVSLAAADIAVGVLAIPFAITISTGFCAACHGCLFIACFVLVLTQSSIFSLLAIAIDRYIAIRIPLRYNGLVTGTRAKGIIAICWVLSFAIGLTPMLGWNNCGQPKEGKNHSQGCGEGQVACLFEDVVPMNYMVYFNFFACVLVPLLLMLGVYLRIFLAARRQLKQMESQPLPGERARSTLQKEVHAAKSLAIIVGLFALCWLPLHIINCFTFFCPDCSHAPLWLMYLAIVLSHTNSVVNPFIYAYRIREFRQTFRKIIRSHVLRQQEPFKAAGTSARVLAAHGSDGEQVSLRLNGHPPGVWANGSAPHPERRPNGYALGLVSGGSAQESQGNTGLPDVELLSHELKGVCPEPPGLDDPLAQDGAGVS

Consider `CCCn1c(-c2cccc(C(N)=O)c2)nc2nc(C3CCCC3)[nH]c2c1=O`, for which, on Adenosine receptor A1 [1], the inhibition constant Ki was greater than 1000 nM.
`CCCn1c(Nc2cccc(C(F)(F)F)c2)nc2nc(C3CCCC3)[nH]c2c1=O`: the inhibition was 5% in test [2] and 27% at Adenosine receptor A2a. In addition, at Adenosine receptor A1 [1], the Ki turned out to be 370 nM.
Take `CCCn1c(-c2cccc(O)c2)nc2nc(C3CCCC3)[nH]c2c1=O`: the inhibition in test [2] came out at 100%; on Adenosine receptor A2a, 74%. Also, the Ki was 0.2 nM on Adenosine receptor A1 [3] and 1 nM on Adenosine receptor A1 [1].
`CCCn1c(OC2CCN(C)C2)nc2nc(C3CCCC3)[nH]c2c1=O` (centres undefined) returned a Ki on Adenosine receptor A1 [1] greater than 1000 nM.
The same measure, in the same setting: as for `CCCn1c(Oc2cccc(CC(=O)O)c2)nc2nc(C3CCCC3)[nH]c2c1=O`, the figure is greater than 1000 nM.
Same read-out and setting: the value for `CCCn1c(Oc2ccc(C(N)=O)cc2)nc2nc(C3CCCC3)[nH]c2c1=O` was greater than 1000 nM.
`CCCn1c(Oc2cncc(Cl)c2)nc2nc(C3CCCC3)[nH]c2c1=O`: the results for the inhibition (in test [2]; at Adenosine receptor A2a; in test [4]) were 37%, 22% and 76%, respectively. Besides, the figures for the inhibition constant (Ki) on Adenosine receptor A1 [3] and at Adenosine receptor A1 [1] were 2.2 nM and 12 nM, respectively.
The corresponding values for `CCCn1c(OC2CCOCC2)nc2nc(C3CCCC3)[nH]c2c1=O` are 56%, 82%, 0%, 12 nM and 20 nM.
For `CCCn1c(O[C@@H]2CCOC2)nc2nc(C3CCCC3)[nH]c2c1=O`, the Ki on Adenosine receptor A1 [1] came to 50 nM.
With `CCCn1c(Nc2ccc(F)cc2)nc2nc(C3CCCC3)[nH]c2c1=O`, the inhibition in test [2] turned out to be 6%; at Adenosine receptor A2a it was 0%; in test [4], 24%. The compound also registered a Ki at Adenosine receptor A1 [1] greater than 1000 nM.
In turn, `CCCn1c(Oc2cc(C)ccn2)nc2nc(C3CCCC3)[nH]c2c1=O` yielded a Ki on Adenosine receptor A1 [1] greater than 1000 nM.
The same measure, in the same setting: the value for `CCCn1c(Oc2ccc(S(N)(=O)=O)cc2)nc2nc(C3CCCC3)[nH]c2c1=O` was greater than 1000 nM.
On to `CCCn1c(Oc2cccc3cc[nH]c23)nc2nc(C3CCCC3)[nH]c2c1=O`, for which the inhibition in test [2] was 42%; at Adenosine receptor A2a, 25%; in test [4] it was 40%. Besides, the Ki on Adenosine receptor A1 [3] is 5.6 nM; on Adenosine receptor A1 [1], 5.5 nM.
In the case of `CCCn1c(Oc2cccc(O)c2)nc2nc(C3CCCC3)[nH]c2c1=O`, the inhibition worked out at 53% in test [2], 81% at Adenosine receptor A2a and 69% in test [4]. The same compound showed a Ki at Adenosine receptor A1 [1] of 10.5 nM.
Turning to `CCCn1c(Oc2cccc3[nH]ccc23)nc2nc(C3CCCC3)[nH]c2c1=O`, the Ki at Adenosine receptor A1 [1] is 74 nM.
As for `CCCn1c(Oc2ccc3[nH]ccc3c2)nc2nc(C3CCCC3)[nH]c2c1=O`, the inhibition is 0% in test [2], 0% on Adenosine receptor A2a and 34% in test [4]. The same compound returned a Ki at Adenosine receptor A1 [1] of 36 nM.
On Adenosine receptor A1 [1], `CCCn1c(O[C@H]2CCOC2)nc2nc(C3CCCC3)[nH]c2c1=O` gave a Ki of 85 nM.
As for `CCCn1c(NCc2ccc(C)cc2)nc2nc(C3CCCC3)[nH]c2c1=O`, the inhibition stood at 6% in test [2], 0% on Adenosine receptor A2a and 24% in test [4]. The Ki on Adenosine receptor A1 [1] worked out at 27 nM.
As for `CCCn1c(Nc2ccccc2)nc2nc(C3CCCC3)[nH]c2c1=O`, the Ki on Adenosine receptor A1 [1] was greater than 1000 nM.
Same read-out and setting: as for `CCCn1c(NCc2cccc(Cl)c2)nc2nc(C3CCCC3)[nH]c2c1=O`, the figure is 120 nM; as for `CCCn1c(Oc2ccc(C)nc2)nc2nc(C3CCCC3)[nH]c2c1=O`, 630 nM.
Consider `CCCn1c(Nc2cccc(F)c2)nc2nc(C3CCCC3)[nH]c2c1=O`, for which the inhibition in test [2] amounted to 16%; at Adenosine receptor A2a, 31%. The compound further yielded a Ki on Adenosine receptor A1 [1] of 4500 nM.
The compound `CCCn1c(Oc2cccnc2Cl)nc2nc(C3CCCC3)[nH]c2c1=O` registered a Ki at Adenosine receptor A1 [1] of 3.6 nM.
`CCCn1c(OC2CCOC2)nc2nc(C3CCCC3)[nH]c2c1=O` (centres undefined) yielded a Ki at Adenosine receptor A1 [1] of 59 nM.
On to `CCCn1c(NCc2ccc(C(F)(F)F)cc2)nc2nc(C3CCCC3)[nH]c2c1=O`, for which the inhibition stood at 0% in test [2], 0% on Adenosine receptor A2a and 23% in test [4]. The compound further came in with a Ki at Adenosine receptor A1 [1] of 23 nM.
